{"source": "ChEMBL document CHEMBL1127337", "about": "“1-((7,7-Dimethyl-2(S)-(2(S)-amino-4-(methylsulfonyl)butyramido)bicyclo [2.2.1]-heptan-1(S)-yl)methyl)sulfonyl)-4-(2-methylphenyl)piperaz ine (L-368,899): an orally bioavailable, non-peptide oxytocin antagonist with potential utility for managing preterm labor” (J Med Chem, 1994)", "key": {"[1]": {"molecular_target": "T1, Oxytocin receptor (Rattus norvegicus, UniProt P70536)", "T1 sequence (P70536 whole entry)": "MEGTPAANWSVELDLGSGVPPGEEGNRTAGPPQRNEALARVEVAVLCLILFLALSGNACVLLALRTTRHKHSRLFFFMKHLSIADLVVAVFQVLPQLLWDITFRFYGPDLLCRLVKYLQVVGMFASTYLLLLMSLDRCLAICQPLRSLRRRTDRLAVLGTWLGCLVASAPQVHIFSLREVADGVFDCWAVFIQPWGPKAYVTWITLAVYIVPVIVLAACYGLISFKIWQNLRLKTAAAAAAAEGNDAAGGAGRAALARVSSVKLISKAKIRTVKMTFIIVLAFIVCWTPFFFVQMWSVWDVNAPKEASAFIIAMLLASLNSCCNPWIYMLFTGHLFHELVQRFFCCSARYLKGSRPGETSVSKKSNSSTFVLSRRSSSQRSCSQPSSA", "test": "Displacement of [3H]OT from binding to oxytocin receptor of rat uterus", "procedure,_shortened": "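Competition binding against [3H]OT on uterine tissue from pregnant rats (day 22-23 of gestation) or DES-pretreated rats. IC50 is the molar concentration giving 50% displacement of radioligand.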"}, "[2]": {"system": "Rattus norvegicus", "test": "In vivo dose given intravenously (iv) that reduces by 50% the contractile response of the in situ rat uterus to exogenous OT", "assay_type": "functional", "procedure,_shortened": "(§1)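 Anesthetized DES-pretreated rats set up for isometric recording of in situ uterine contraction; OT 1 µg/kg iv every 35 min, third response taken as 100%. Antagonist infused iv over 10 min in saline, saline with 2% DMSO, or 15% DMSO plus 15% emulphor. AD50 is the dose cutting the response to the fourth OT injection by 50% relative to vehicle-treated rats.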"}, "[3]": {"molecular_target": "T1, Oxytocin receptor", "test": "In vitro antagonism of OT-induced uterine contractions, against rat uterus by measuring pA2 value", "assay_type": "functional, tissue-based", "settings": "read-out: pA2 (converted)", "procedure,_shortened": "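Uteri isolated from DES-pretreated rats and contracted with OT. pA2 is the negative log molar antagonist concentration giving a 2-fold rightward shift of the OT dose-response curve (dose ratio 2), derived from Schild plots.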"}, "[4]": {"system": "Rattus norvegicus", "test": "In vivo dose given intraduodenally (id) that reduces by 50% the contractile response of the in situ rat uterus to exogenous OT", "assay_type": "functional", "procedure,_shortened": "(§2)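 Uterine contraction recorded isometrically in situ in anesthetized DES-pretreated rats; OT 1 µg/kg iv at 35-min intervals, third response set as 100%. Antagonist injected intraduodenally as a suspension in saline with 1% methocel. AD50 is the dose lowering the response to the fourth OT injection by 50% against the vehicle group.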"}, "[5]": {"molecular_target": "Vasopressin V2 receptor (Rattus norvegicus, UniProt Q00788)", "sequence (Q00788 whole entry)": "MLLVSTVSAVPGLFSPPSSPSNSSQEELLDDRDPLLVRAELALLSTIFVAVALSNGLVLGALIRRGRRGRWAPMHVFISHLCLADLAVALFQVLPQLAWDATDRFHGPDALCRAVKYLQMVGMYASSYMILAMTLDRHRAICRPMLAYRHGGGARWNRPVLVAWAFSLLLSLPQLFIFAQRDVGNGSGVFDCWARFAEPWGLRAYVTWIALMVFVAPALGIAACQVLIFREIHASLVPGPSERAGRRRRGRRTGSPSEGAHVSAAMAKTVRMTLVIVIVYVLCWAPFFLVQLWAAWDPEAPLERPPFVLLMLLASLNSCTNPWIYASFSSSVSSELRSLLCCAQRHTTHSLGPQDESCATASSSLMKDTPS", "test": "Displacement of [3H]-AVP from binding to Vasopressin receptor V2 of rat kidney", "procedure,_shortened": "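[3H]AVP competition binding on kidney medulla from male rats (V2 site). IC50 is the molar concentration displacing 50% of radioligand.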"}, "[6]": {"molecular_target": "Vasopressin V1a receptor (Rattus norvegicus, UniProt P30560)", "sequence (P30560 whole entry)": "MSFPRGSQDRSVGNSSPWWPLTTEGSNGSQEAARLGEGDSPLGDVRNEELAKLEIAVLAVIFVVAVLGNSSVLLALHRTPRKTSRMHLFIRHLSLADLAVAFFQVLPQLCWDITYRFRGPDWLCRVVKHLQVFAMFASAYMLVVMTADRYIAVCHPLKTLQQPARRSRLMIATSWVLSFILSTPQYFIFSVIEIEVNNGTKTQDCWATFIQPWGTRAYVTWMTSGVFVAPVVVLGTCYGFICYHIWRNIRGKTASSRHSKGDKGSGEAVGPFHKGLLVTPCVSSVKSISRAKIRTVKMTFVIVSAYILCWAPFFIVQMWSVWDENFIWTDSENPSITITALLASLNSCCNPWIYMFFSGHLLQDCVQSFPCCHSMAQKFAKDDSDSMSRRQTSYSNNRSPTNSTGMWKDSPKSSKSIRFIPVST", "test": "Displacement of [3H]AVP from binding to arginine vasopressin 1a (V1a) […] of rat liver", "procedure,_shortened": "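Competition binding against [3H]AVP on liver from male rats (V1a site). IC50 is the molar concentration giving 50% radioligand displacement.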"}, "[7]": {"test": "Aqueous solubilities were determined by dissolving an crystalline hemisulfate and […] salts, respectively in water and adding acetate to pH 5.0, concentrations are expressed in free base equivalents", "assay_type": "ADME", "settings": "water adjusted with acetate, read-out: S", "procedure,_shortened": "(§3)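 Crystalline hemisulfate or dihydrochloride salt dissolved in water, then acetate added to pH 5.0 to measure aqueous solubility.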"}, "[8]": {"system": "Rattus norvegicus", "test": "In vivo dose given intraduodenally (id) that reduces by 50% the contractile response of the in situ rat uterus to exogenous OT; NA=Inactive at 3.0 mg/Kg", "assay_type": "functional, organism-based", "procedure,_shortened": "as §2"}, "[9]": {"test": "Aqueous solubilities were determined by dissolving an crystalline hemisulfate and […] salts, respectively in water and adding acetate to pH 5.0, concentrations are expressed in free base equivalents.", "assay_type": "ADME", "settings": "water adjusted with acetate, read-out: S", "procedure,_shortened": "as §3"}, "[10]": {"system": "Rattus norvegicus", "test": "AD50 value which refers to the dose given intravenously (iv) that reduces by 50% the contractile response of the in situ rat uterus to exogenous OT was determined for the compound in vivo", "assay_type": "functional", "procedure,_shortened": "as §1"}, "[11]": {"system": "Rattus norvegicus", "test": "In vivo dose given intraduodenally (id) that reduces by 50% the contractile response of the in situ rat uterus to exogenous OT; NA=Inactive at 1.0", "assay_type": "functional, organism-based", "procedure,_shortened": "as §2"}, "[12]": {"molecular_target": "T1, Oxytocin receptor", "test": "In vitro antagonism of OT-induced uterine contractions, against rat uterus by measuring pA2 value which refers to the negative logarithm of the molar concentration", "assay_type": "functional, tissue-based", "settings": "read-out: pA2 (converted)", "procedure,_shortened": "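Uteri isolated from diethylstilbestrol-pretreated rats; contractions evoked by oxytocin. pA2 = negative log of molar antagonist concentration giving a 2-fold rightward shift of the oxytocin dose-response curve (dose ratio 2), derived by Schild analysis.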"}, "[13]": {"system": "Rattus norvegicus", "test": "In vivo dose given intraduodenally (id) that reduces by 50% the contractile response of the in situ rat uterus to exogenous OT; ca.20", "assay_type": "functional", "procedure,_shortened": "as §2"}, "[14]": {"system": "Rattus norvegicus", "test": "in vivo dose given intravenously (iv) that reduces by 50% the contractile response of the in situ rat uterus to exogenous OT", "assay_type": "functional", "procedure,_shortened": "as §1"}, "[15]": {"system": "Rattus norvegicus", "test": "In vivo dose given intraduodenally (id) that reduces by 50% the contractile response of the in situ rat uterus to exogenous OT; ca.2", "assay_type": "functional", "procedure,_shortened": "as §2"}}, "note": "Active and inactive are the calls of the source. No cut-off for these calls is given here.", "data": [{"smiles": "Cc1ccccc1N1CCN(S(=O)(=O)C[C@]23CCC(C[C@@H]2NC(=O)[C@H](CCS(C)(=O)=O)N(C)C)C3(C)C)CC1", "values": [{"measurement": "IC50", "setting": "[1]", "result": 4.9, "unit": "nM"}, {"measurement": "AD50", "setting": "[2]", "result": 0.13, "unit": "mg/kg"}, {"measurement": "Kb", "setting": "[3]", "result": 1, "unit": "nM"}, {"measurement": "AD50", "setting": "[4]", "result": 2.6, "unit": "mg/kg"}, {"measurement": "IC50", "setting": "[5]", "result": 290, "unit": "nM"}, {"measurement": "IC50", "setting": "[6]", "result": 360, "unit": "nM"}, {"measurement": "solubility", "setting": "[7]", "result": 3100, "unit": "µg/mL"}]}, {"smiles": "Cc1ccccc1N1CCN(S(=O)(=O)C[C@]23CCC(C[C@@H]2NC(=O)[C@H](CCS(C)(=O)=O)N(CCO)CCO)C3(C)C)CC1", "values": [{"measurement": "IC50", "setting": "[1]", "result": 2.8, "unit": "nM"}, {"measurement": "AD50", "setting": "[8]", "result": "inactive"}, {"measurement": "AD50", "setting": "[2]", "result": 0.087, "unit": "mg/kg"}, {"measurement": "IC50", "setting": "[5]", "result": 240, "unit": "nM"}, {"measurement": "IC50", "setting": "[6]", "result": 650, "unit": "nM"}, {"measurement": "solubility", "setting": "[9]", "result": 190, "unit": "µg/mL"}]}, {"smiles": "Cc1ccccc1N1CCN(S(=O)(=O)C[C@]23CCC(C[C@@H]2NC(=O)[C@H](CCS(C)(=O)=O)NC2CCOCC2)C3(C)C)CC1", "values": [{"measurement": "IC50", "setting": "[1]", "result": 2.4, "unit": "nM"}, {"measurement": "AD50", "setting": "[2]", "result": 0.045, "unit": "mg/kg"}, {"measurement": "AD50", "setting": "[4]", "result": 1.4, "unit": "mg/kg"}, {"measurement": "IC50", "setting": "[5]", "result": 270, "unit": "nM"}, {"measurement": "IC50", "setting": "[6]", "result": 680, "unit": "nM"}, {"measurement": "solubility", "setting": "[7]", "result": 360, "unit": "µg/mL"}]}, {"smiles": "Cc1ccccc1N1CCN(S(=O)(=O)C[C@]23CCC(C[C@@H]2NC(=O)[C@H](CCS(C)(=O)=O)NC2CCS(=O)(=O)CC2)C3(C)C)CC1", "values": [{"measurement": "IC50", "setting": "[1]", "result": 1.4, "unit": "nM"}, {"measurement": "AD50", "setting": "[10]", "result": 0.031, "unit": "mg/kg"}, {"measurement": "IC50", "setting": "[5]", "result": 160, "unit": "nM"}, {"measurement": "IC50", "setting": "[6]", "result": 440, "unit": "nM"}, {"measurement": "solubility", "setting": "[7]", "result": "< 300", "unit": "µg/mL"}, {"measurement": "AD50", "setting": "[11]", "result": "inactive"}]}, {"smiles": "CCN(CC)[C@@H](CCS(C)(=O)=O)C(=O)N[C@H]1CC2CC[C@]1(CS(=O)(=O)N1CCN(c3ccccc3C)CC1)C2(C)C", "values": [{"measurement": "IC50", "setting": "[1]", "result": 18, "unit": "nM"}, {"measurement": "IC50", "setting": "[5]", "result": 310, "unit": "nM"}, {"measurement": "IC50", "setting": "[6]", "result": 1300, "unit": "nM"}, {"measurement": "solubility", "setting": "[7]", "result": 230, "unit": "µg/mL"}]}, {"smiles": "CN[C@@H](CCS(C)(=O)=O)C(=O)N[C@H]1CC2CC[C@]1(CS(=O)(=O)N1CCN(c3ccccc3C)CC1)C2(C)C", "values": [{"measurement": "IC50", "setting": "[1]", "result": 9.2, "unit": "nM"}, {"measurement": "IC50", "setting": "[5]", "result": 350, "unit": "nM"}, {"measurement": "IC50", "setting": "[6]", "result": 320, "unit": "nM"}]}, {"smiles": "Cc1ccccc1N1CCN(S(=O)(=O)C[C@]23CCC(C[C@@H]2NC(=O)[C@@H](N)CCS(C)(=O)=O)C3(C)C)CC1", "values": [{"measurement": "IC50", "setting": "[1]", "result": 8.9, "unit": "nM"}, {"measurement": "AD50", "setting": "[2]", "result": 0.35, "unit": "mg/kg"}, {"measurement": "Kb", "setting": "[12]", "result": 1.26, "unit": "nM"}, {"measurement": "AD50", "setting": "[4]", "result": 7, "unit": "mg/kg"}, {"measurement": "IC50", "setting": "[5]", "result": 570, "unit": "nM"}, {"measurement": "IC50", "setting": "[6]", "result": 370, "unit": "nM"}, {"measurement": "solubility", "setting": "[7]", "result": 3700, "unit": "µg/mL"}]}, {"smiles": "CC1(C)C2CC[C@@]1(CS(=O)(=O)N1CCC3(CCc4ccccc43)CC1)[C@@H](NC(=O)[C@@H](N)CCS(C)(=O)=O)C2", "values": [{"measurement": "IC50", "setting": "[1]", "result": 12, "unit": "nM"}, {"measurement": "AD50", "setting": "[13]", "result": 20, "unit": "mg/kg"}, {"measurement": "IC50", "setting": "[5]", "result": 2400, "unit": "nM"}, {"measurement": "AD50", "setting": "[14]", "result": 0.84, "unit": "mg/kg"}, {"measurement": "IC50", "setting": "[6]", "result": 890, "unit": "nM"}, {"measurement": "solubility", "setting": "[9]", "result": 1500, "unit": "µg/mL"}]}, {"smiles": "Cc1ccccc1N1CCN(S(=O)(=O)C[C@]23CCC(C[C@@H]2NC(=O)[C@H](CCS(C)(=O)=O)NC2CCCCC2)C3(C)C)CC1", "values": [{"measurement": "IC50", "setting": "[1]", "result": 15, "unit": "nM"}, {"measurement": "IC50", "setting": "[5]", "result": 230, "unit": "nM"}, {"measurement": "IC50", "setting": "[6]", "result": 600, "unit": "nM"}]}, {"smiles": "Cc1ccccc1N1CCN(S(=O)(=O)C[C@]23CCC(C[C@@H]2NC(=O)[C@H](CCS(C)(=O)=O)NC2CCNCC2)C3(C)C)CC1", "values": [{"measurement": "IC50", "setting": "[1]", "result": 1.3, "unit": "nM"}, {"measurement": "AD50", "setting": "[2]", "result": 0.021, "unit": "mg/kg"}, {"measurement": "IC50", "setting": "[5]", "result": 130, "unit": "nM"}, {"measurement": "IC50", "setting": "[6]", "result": 220, "unit": "nM"}, {"measurement": "solubility", "setting": "[7]", "result": 3000, "unit": "µg/mL"}, {"measurement": "AD50", "setting": "[11]", "result": "inactive"}]}, {"smiles": "CC1(C)C2CC[C@@]1(CS(=O)(=O)N1CCC3(CCc4ccccc43)CC1)[C@@H](NC(=O)[C@@H](N)CCC(N)=O)C2", "values": [{"measurement": "IC50", "setting": "[1]", "result": 12, "unit": "nM"}, {"measurement": "AD50", "setting": "[4]", "result": ">30", "unit": "mg/kg"}, {"measurement": "IC50", "setting": "[5]", "result": 5100, "unit": "nM"}, {"measurement": "IC50", "setting": "[6]", "result": 2300, "unit": "nM"}, {"measurement": "AD50", "setting": "[15]", "result": 2, "unit": "mg/kg"}]}]}
